This is a sample that favours compounds with a hit; in the whole collection about 5.1% have one here.
NF-kB expr up = NF-kB expression increase, human neuronal cells | AID 1239 | fold change at 12.5 µM | hit rate 1.6% among 190,000 | NF-kB reporter expression; stronger effect = higher value; in the data active = fold change above about 3.3
APP 5'UTR act = activates APP 5'UTR luciferase reporter. SH-SY5Y APP 5'UTR luciferase reporter, luminescence; zero percent = DMSO vehicle wells. activation, % at 2 µM. hit rate 1% among 190,000. AID 1276;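 active = activation above a set limit, based on mean plus 3 SD of controls, cut at about 140% in these data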
STAT3 activator = STAT3 signaling activation | U3A cells, IL-6 STAT3-luciferase reporter, luminescence; 100% = signal with IL-6 EC80 alone | activation (% of control), % at 5.6 µM | hit rate 0.91% among 190,000 | AID 871;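 active = activation above the screen-wide mean of compound activation plus 3 SD, cut at about 130% in these data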;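 also: 0% = background luminescence of wells with medium and substrate only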
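Test system: STAT3-luciferase reporter U3A cells; Detection: reporter luminescence signal; Times: 1 h compound pre-exposure, 6 h IL-6 stimulation, 37 °C; Benchmarks: IL-6-only high control; Also added: IL-6 stimulus at 33 ng/mL final.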
STAT3 inh = STAT3 signaling inhibition; U3A cells, IL-6 STAT3-luciferase reporter, luminescence; host cell line lacks STAT1; inhibition, % at 5.5 µM; hit rate 0.89% among 190,000; AID 862;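 active = inhibition above the mean inhibition across all screened compounds plus 3 SD, cut at about 44% in these data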;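 also: 0% = DMSO only wells and 100% = 100 µM nifuroxazide control wells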
STAT1 inh = inhibitors of IFN-gamma induced STAT1 signaling. inhibition, % at 5.5 µM. hit rate 0.35% among 200,000. AID 920. NIH 3T3 STAT1-luciferase reporter, luminescence;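 active = inhibition above a set limit, the mean inhibition across all tested compounds plus 3 SD, cut at about 34% in these data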;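 also: 0% = IFN-gamma with DMSO and 100% = IFN-gamma with 300 µM nifuroxazide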
STAT1 act = STAT1 signaling activation; activation (% of control), % at 5.5 µM; NIH 3T3 STAT1-luciferase reporter, IFN-gamma, luminescence; 100% = IFN-gamma alone, no compound; hit rate 2.6% among 200,000; AID 932;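 active = activation above the screen-wide mean activation plus 3 SD, cut at about 130% in these data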;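 also: raw ratio to IFN-gamma control signal so 100% means no change and 0% no light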
Starred values were filed as active, the others as inactive.

Screening NS(=O)(=O)c1ccc(CCNC(=O)C2CCC(Cn3c(=S)[nH]c4ccccc4c3=O)CC2)cc1 (stereo not given) returned NF-kB expr up 1.1, APP 5'UTR act 16, STAT3 activator 98, STAT3 inh 7, STAT1 inh -1 and STAT1 act 102.
CS(=O)(=O)c1ccc(S(=O)CC(=O)Oc2ccc(Cl)cc2)c([N+](=O)[O-])c1 (stereo not given) was read as NF-kB expr up 1.1, APP 5'UTR act -35, STAT3 activator 135*, STAT3 inh -38, STAT1 inh 3 and STAT1 act 96.
`Cc1cc(N2CCOCC2)ccc1/C=C1\NC(=O)N(CC(=O)Nc2ccccc2C)C1=O` gave NF-kB expr up 1.2, APP 5'UTR act -6, STAT3 activator 105, STAT3 inh -10, STAT1 inh -10 and STAT1 act 109.
CC(C)CCN(C(=O)Cc1ccc(Cl)c(Cl)c1)c1c(N)n(Cc2ccccc2)c(=O)[nH]c1=O was read as NF-kB expr up 0.96, APP 5'UTR act -6, STAT3 activator 106, STAT3 inh 1, STAT1 inh -6 and STAT1 act 104.
For CC(C)CC(=O)NC(=S)Nc1sc2c(c1C(N)=O)CCC2 the results were NF-kB expr up 1.5, APP 5'UTR act 55, STAT3 activator 105, STAT3 inh -1, STAT1 inh -51 and STAT1 act 144*.
Screening O=C(CNS(=O)(=O)c1ccc(F)cc1)N1CCCCCC1 returned NF-kB expr up 1.2, APP 5'UTR act -6, STAT3 activator 98, STAT3 inh 4, STAT1 inh -5 and STAT1 act 103.
`COc1cc2c(cc1NC(=O)c1cccc(S(=O)(=O)N(C)C)c1)oc1ccccc12` gave NF-kB expr up 1.4, APP 5'UTR act 20, STAT3 activator 96, STAT3 inh 6, STAT1 inh -38 and STAT1 act 134*.
Cc1cc(C(=O)CN2CCCC2)c(C)n1-c1ccc(Cl)cc1 was read as NF-kB expr up 1.1, APP 5'UTR act -9, STAT3 activator 113, STAT3 inh -14, STAT1 inh 4 and STAT1 act 96.
CC(C)c1onc(C(=O)Nc2cccc(O)c2)c1[N+](=O)[O-] was read as NF-kB expr up 1.7, APP 5'UTR act 21, STAT3 activator 100, STAT3 inh 2, STAT1 inh -4 and STAT1 act 102.
For O=C(Nc1ccccn1)c1sc2cccc(F)c2c1Cl the results were NF-kB expr up 5.7*, APP 5'UTR act 179*, STAT3 activator 72, STAT3 inh 35, STAT1 inh 15 and STAT1 act 84.
Screening Cc1ccc(CNC(=S)N2CCOCC2)cc1 returned NF-kB expr up 1.1, APP 5'UTR act 25, STAT3 activator 103, STAT3 inh 4, STAT1 inh 7 and STAT1 act 92.
CCOC(=O)C(CSCC(=O)c1ccc(Cl)cc1)NC(=O)OC(C)(C)C (stereo not given) was read as NF-kB expr up 1, APP 5'UTR act 5, STAT3 activator 102, STAT3 inh -1, STAT1 inh -3 and STAT1 act 103.
`CCCCN=CC1=C(O)CC(c2ccccc2)CC1=O` (stereo not given) gave NF-kB expr up 1.2, APP 5'UTR act -3, STAT3 activator 99, STAT3 inh 8, STAT1 inh 0 and STAT1 act 99.
Screening O=C(c1cc2ccccc2oc1=O)N(Cc1ccccc1)Cc1ccc2c(c1)OCO2 returned NF-kB expr up 0.59, APP 5'UTR act -9, STAT3 activator 135*, STAT3 inh -38, STAT1 inh -6 and STAT1 act 111.
Screening CC(C)Sc1nc2ncnc(N)c2[nH]1 returned NF-kB expr up 1.1, APP 5'UTR act 24, STAT3 activator 100, STAT3 inh 5, STAT1 inh 7 and STAT1 act 94.
`CCc1ccc(CNC(=O)C(=O)NCC2CCCO2)cc1` (stereo not given) gave NF-kB expr up 1.6, APP 5'UTR act 14, STAT3 activator 96, STAT3 inh 7, STAT1 inh 3 and STAT1 act 96.
CC/C(=N\NC(=O)CSc1ncccn1)c1ccc2c(c1)OCCO2 was read as NF-kB expr up 1, APP 5'UTR act -6, STAT3 activator 106, STAT3 inh -7, STAT1 inh 10 and STAT1 act 91.
`O=C(CN1CCN(Cc2ccc3c(c2)OCO3)CC1)Nc1ccc(N2CCOCC2)cc1` gave NF-kB expr up 1.3, APP 5'UTR act 2, STAT3 activator 108, STAT3 inh -7, STAT1 inh 0 and STAT1 act 99.
For COc1ccc2c(c1)CC/C(=C\Nc1ccc3c(c1)OCO3)C2=O the results were NF-kB expr up 3.8*, APP 5'UTR act 31, STAT3 activator 75, STAT3 inh 29, STAT1 inh -32 and STAT1 act 130*.
For O=C1CCCC2=C1C(c1ccc(O)cc1)c1c(ccc3ccccc13)N2 (stereo not given) the results were NF-kB expr up 0.89, APP 5'UTR act 202*, STAT3 activator 107, STAT3 inh -6, STAT1 inh -1 and STAT1 act 100.
For CC(C)OC(=O)c1ccc(NC(=O)C2C3CC4OC(=O)C2C4C3)cc1 (stereo not given) the results were NF-kB expr up 1.2, APP 5'UTR act 47, STAT3 activator 113, STAT3 inh -12, STAT1 inh -36 and STAT1 act 133*.
Cc1cc(NC(=O)c2ccccc2[N+](=O)[O-])ccc1Br was read as NF-kB expr up 2.2, APP 5'UTR act 47, STAT3 activator 94, STAT3 inh 10, STAT1 inh -44 and STAT1 act 138*.
For CCOc1ccc2nc(SCC(=O)N(C)C)[nH]c2c1 the results were NF-kB expr up 2.5, APP 5'UTR act 39, STAT3 activator 99, STAT3 inh 4, STAT1 inh -36 and STAT1 act 133*.
Screening CC(C)N(C(=O)CSc1nnc(CSc2ncccn2)n1C)C(C)C returned NF-kB expr up 0.94, APP 5'UTR act 11, STAT3 activator 98, STAT3 inh 9, STAT1 inh -3 and STAT1 act 102.
`N/C(=N\OC(=O)c1ccc2ccccc2c1)c1ccccn1` gave NF-kB expr up 4.3*, APP 5'UTR act 158*, STAT3 activator 39, STAT3 inh 76*, STAT1 inh 71* and STAT1 act 34.
`CCCc1cc(=O)n2[nH]c(C(F)(F)F)nc2n1` gave NF-kB expr up 1.1, APP 5'UTR act -4, STAT3 activator 107, STAT3 inh -2, STAT1 inh -2 and STAT1 act 102.
`COc1ccc(-c2cc(C(F)(F)F)nc(-n3ccnc3C)n2)cc1` gave NF-kB expr up 0.85, APP 5'UTR act 3, STAT3 activator 85, STAT3 inh 21, STAT1 inh 7 and STAT1 act 93.
`O=C(O)c1cc2c(s1)-c1ccccc1CC2` gave NF-kB expr up 0.98, APP 5'UTR act 16, STAT3 activator 107, STAT3 inh -12, STAT1 inh -3 and STAT1 act 103.

Compound activity deposited in PubChem by several laboratories.
